# Assay outcomes deposited in PubChem by Broad Institute.
# The sample as a whole holds a higher share of hits than the screen did.
# INS-1E rescue: INS-1E beta cell protection from cytokine death; protection from cytokine-induced ATP loss, % at 10 µM; hit rate 0.1% among 20,000; AID 488910; INS-1E cytokine-induced death, ATP luminescence, 48 h; normalised: neutral wells 0, positive control 100;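 active = mean replicate protection from cytokine-induced ATP loss at least 50% and at least 75% of replicates each reaching 50%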
#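 Assay system – rat INS-1E insulinoma cell line · Quantity – 8000 cells per well · Buffer or medium – RPMI without phenol red, 5% FBS · Schedule – 48 h co-treatment, 10 min post-lysis read · Technique – luminescent ATP assay (CellTiter-Glo)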
# T cruzi HTS: inhibitors of intracellular Trypanosoma cruzi | intracellular Trypanosoma cruzi in host cells, plate reader | activity score (inhibition), % at 5.01 µM | hit rate 4.9% among 22,000; in the data active = activity score above about 55%;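 note: parasites and compound incubated about four days before reading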
# A1 apoptosis 2: blocks A1, raising caspase activity. caspase activation, % (no concentration beside the values). 24,000 tested, under 10 active. MEF A1-2A-BIM cells, caspase-Glo luminescence, 3 h; percent of clofoctol response, DMSO zero. AID 2465; in the data active = caspase activation above about 5.9%
#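 system = A1-2A-BIM-expressing MEF cells | quantity = 2500 MEF cells/well | dosing = 50 nL compound per well, pinned | schedule = overnight cell settling, then 3 h compound exposure, 37 °C | signal = luminescence from DEVD-luciferin Caspase-Glo reagent, 1:1 in 50 mM HEPES, 1 h RT | read-out = Caspase-3/7 activation, seen as rise in luminescence signal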
# A number is an active result; - = inactive; . = not tested or not shown.
SMILES,INS-1E rescue,T cruzi HTS,A1 apoptosis 2
COc1ccc(/C=N/NC(=O)CCCCCC(=O)Nc2ccccc2O)c(OC)c1,-,-,-
CC(C)(C)OC(=O)N1CCC[C@H]1/C=N/NC(=O)CCCCC(=O)NO,-,-,.
C[C@@H]1CN([C@@H](C)CO)C(=O)c2cccc(NC(=O)c3ccncc3)c2O[C@H]1CN(C)Cc1ccc(-c2ccccc2)cc1,-,83,.
C[C@H](CO)N1C[C@H](C)[C@H](CN(C)S(=O)(=O)c2cccc(F)c2)Oc2ncc(C#Cc3ccc(F)cc3)cc2C1=O,-,64,.
Cc1ccc(S(=O)(=O)Nc2ccc3c(c2)CC(=O)N([C@H](C)CO)C[C@@H](C)[C@@H](CN(C)Cc2ccc(Cl)c(Cl)c2)O3)cc1,-,71,.
COc1ccc(NC(=O)Nc2ccc3c(c2)CC(=O)N([C@@H](C)CO)C[C@H](C)[C@@H](CN(C)Cc2ccc(C(F)(F)F)cc2)O3)cc1,-,74.0,.
COc1ccc(CN(C)C[C@@H]2Oc3c(NC(=O)Nc4ccc(C(F)(F)F)cc4)cccc3C(=O)N([C@@H](C)CO)C[C@H]2C)cc1,-,67,-
C[C@H](CO)N1C[C@H](C)[C@H](CN(C)Cc2ccc(-c3ccccc3)cc2)Oc2c(NC(=O)Nc3cccc4ccccc34)cccc2C1=O,.,.,-
COc1ccc(NC(=O)Nc2ccc3c(c2)CC(=O)N([C@H](C)CO)C[C@@H](C)[C@@H](CN(C)Cc2ccc(C(F)(F)F)cc2)O3)cc1,-,66.6,.
Cc1ccc(F)cc1S(=O)(=O)N[C@@H]1CCN(Cc2ccc3c(c2)OCO3)C1,.,.,-
O=C(N/N=C/c1cccc2ccccc12)c1ccccn1,-,-,-
COc1ccc(S(=O)(=O)Nc2ccc3c(c2)CC(=O)N([C@@H](C)CO)C[C@@H](C)[C@H](CN(C)Cc2ccc(C(F)(F)F)cc2)O3)cc1,.,.,-
C[C@H](CO)N1C[C@H](C)[C@H](CN(C)Cc2ccc(Oc3ccccc3)cc2)Oc2c(NC(=O)c3nc4ccccc4s3)cccc2C1=O,-,59,-
C[C@@H]1CN([C@@H](C)CO)C(=O)Cc2cc(NS(=O)(=O)c3ccc(Cl)cc3)ccc2O[C@H]1CN(C)Cc1ccc(Cl)c(Cl)c1,.,.,-
COc1ccc(CN(C)C[C@@H]2Oc3ccc(NS(=O)(=O)c4ccccc4)cc3CC(=O)N([C@@H](C)CO)C[C@@H]2C)cc1,-,-,.
COC(=O)C1=C/c2ccccc2C(C)N(Cc2ccc(OC)cc2)/C=C\1C(=O)OC (stereo not given),.,.,-
COc1ccc(CN(C)C[C@@H]2Oc3ccc(NC(=O)Nc4ccc(C(F)(F)F)cc4)cc3CC(=O)N([C@H](C)CO)C[C@H]2C)cc1,-,-,-
C[C@H]1CN([C@@H](C)CO)C(=O)Cc2cc(NS(=O)(=O)c3cccs3)ccc2O[C@H]1CN(C)Cc1ccc(C(=O)Nc2ccccc2N)cc1,-,68,-
C[C@@H]1CN([C@H](C)CO)C(=O)c2cccc(NC(=O)Nc3ccc(C(F)(F)F)cc3)c2O[C@H]1CN(C)Cc1ccc(Oc2ccccc2)cc1,-,-,-
O=C(CCCCCCC(=O)Nc1ccccc1O)N/N=C/c1ccc(S(=O)(=O)O)o1,-,-,-
O=C(NO)c1cccc(C(=O)N/N=C/c2ccc(O)c(O)c2)c1,-,-,-
N#Cc1ccc(/C=N/NC(=O)CCCCC(=O)NO)cc1,-,-,-
C[C@H]1CN([C@@H](C)CO)C(=O)c2cccc(NC(=O)c3nc4ccccc4s3)c2O[C@@H]1CN(C)Cc1ccc(-c2ccccc2)cc1,-,73,-
COc1ccc(NCc2ccc(C(=O)Nc3ccccc3N)cc2)cc1OC,.,.,-
C[C@@H]1CN([C@H](C)CO)C(=O)c2cccc(NC(=O)c3nc4ccccc4s3)c2O[C@H]1CN(C)Cc1ccc(-c2ccccc2)cc1,-,-,-
SMILES,INS-1E rescue,T cruzi HTS,A1 apoptosis 2
O=C(CCCCC(=O)N/N=C/c1cccc(O)c1)NO,-,-,.
O=C(NO)c1cccc(C(=O)N/N=C/c2ccc[nH]2)c1,-,-,.
C[C@@H]1CN([C@H](C)CO)C(=O)c2cccc(NC(=O)c3nc4ccccc4s3)c2O[C@H]1CN(C)Cc1ccc(C(F)(F)F)cc1,-,62,.
CC(C)(C)NC(=O)C(OC(=O)c1ccccc1)c1cccs1 (stereo not given),.,.,-
COc1ccc(S(=O)(=O)Nc2ccc3c(c2)CC(=O)N([C@@H](C)CO)C[C@@H](C)[C@@H](CN(C)Cc2ccc(C(F)(F)F)cc2)O3)cc1,-,80,-
C[C@@H]1CN([C@H](C)CO)C(=O)c2cccc(NC(=O)Nc3cccc4ccccc34)c2O[C@@H]1CN(C)Cc1ccc(-c2ccccc2)cc1,-,61,.
C[C@@H]1CCCCO[C@@H](CN(C)Cc2ccc(Cl)c(Cl)c2)[C@@H](C)CN([C@H](C)CO)C(=O)c2cc(NC(=O)Cc3ccccc3)ccc2O1,-,64.0,-
COc1ccc(Br)c(/C=N/NC(=O)c2cccc(C(=O)NO)c2)c1,-,-,-
C[C@H](CO)N1C[C@H](C)[C@H](CN(C)Cc2ccc(-c3ccccc3)cc2)Oc2ccc(NC(=O)Nc3ccc(C(F)(F)F)cc3)cc2C1=O,.,-,-
C[C@H]1CN([C@@H](C)CO)C(=O)c2cccc(NC(=O)Nc3ccccc3)c2O[C@@H]1CN(C)Cc1ccc(Oc2ccccc2)cc1,-,-,-
C[C@H](CO)N1C[C@H](C)[C@H](CN(C)S(=O)(=O)c2ccc(F)cc2)Oc2ccc(NS(=O)(=O)c3ccc(F)cc3)cc2C1=O,.,68,-
COc1ccc(NC(=O)Nc2cccc3c2O[C@@H](CN(C)Cc2ccc(Oc4ccccc4)cc2)[C@@H](C)CN([C@@H](C)CO)C3=O)cc1,-,-,-
O=C(CCCCCCC(=O)Nc1ccccc1O)N/N=C/c1ccc(OCCO)cc1,-,-,-
C[C@H]1CN([C@@H](C)CO)C(=O)c2cccc(NC(=O)c3nc4ccccc4s3)c2O[C@H]1CN(C)Cc1ccc(C(F)(F)F)cc1,-,-,-
COCCOC(=O)N1C(=O)[C@@]2(c3ccccc31)[C@H](c1ccc(OCCO)cc1)N1[C@H](c3ccccc3)[C@H](c3ccccc3)OC(=O)[C@H]1[C@@H]2C(=O)Nc1nc2ccccc2s1,.,.,-
COC(=O)CCCCCCC(=O)N/N=C/c1cccc(B(O)O)c1,-,-,-
C[C@@H]1CN([C@H](C)CO)C(=O)Cc2cc(NC(=O)Nc3ccc4c(c3)OCO4)ccc2O[C@@H]1CN(C)Cc1ccc(Oc2ccccc2)cc1,-,73,.
COc1ccc(S(=O)(=O)Nc2ccc3c(c2)CC(=O)N([C@@H](C)CO)C[C@H](C)[C@H](CN(C)Cc2ccc(C(F)(F)F)cc2)O3)cc1,-,-,-
C[C@@H]1CN([C@H](C)CO)C(=O)c2cccc(NC(=O)c3nc4ccccc4s3)c2O[C@@H]1CN(C)Cc1ccc(Cl)c(Cl)c1,-,-,.
COc1ccc(CN(C)C[C@H]2Oc3ccc(NS(=O)(=O)c4ccc(OC)cc4)cc3CC(=O)N([C@H](C)CO)C[C@@H]2C)cc1,.,.,-
COc1ccc(NC(=O)Nc2cccc3c2O[C@H](CN(C)Cc2ccc(C(F)(F)F)cc2)[C@H](C)CN([C@@H](C)CO)C3=O)cc1,-,-,-
C[C@@H]1CN([C@@H](C)CO)C(=O)c2cccc(NC(=O)c3ccc(-c4nccs4)cc3)c2O[C@H]1CN(C)Cc1ccc(Oc2ccccc2)cc1,-,61.9,.
COc1ccc(S(=O)(=O)Nc2ccc3c(c2)CC(=O)N([C@@H](C)CO)C[C@@H](C)[C@H](CN(C)Cc2ccccc2)O3)cc1,.,.,-
